The results in this text go back to ChEMBL document CHEMBL4513216, “Probing the Open Global Health Chemical Diversity Library for Multistage-Active Starting Points for Next-Generation Antimalarials” (ACS Infect Dis, 2020).

A short description of the data set: Toxicity liver stage against HepG2, at 10uM. The data set is classed as cell-based. The arrangement: test concentration 10 uM, cell line HepG2-A16-CD81EGFP. The following applies: human, HepG2-A16-CD81EGFP cells; read-out: INHIBITION
Put shortly:
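Uninfected HepG2-A16-CD81EGFP cells, 3 × 10^3 per well, 1536-well, plated on prespotted compound at 10 μM final, parasite-free screening media added to match infected plates; puromycin 10 μM positive, DMSO 0.5% negative; run in parallel with 48 h PbLuc assay at 37 °C, 5% CO2; viability by CellTiter-Glo luminescence, normalized to controls.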
For `Cc1occc1C(=O)N1CCC2(CCCN(Cc3cccs3)C2)C1` (stereo unspecified), the cytotoxicity at 10 µM worked out at 4.3%.

`COCC1CN(Cc2ccoc2)Cc2cn(CC3CCOCC3)nc21` (stereo unspecified): the cytotoxicity at 10 µM was 11.6%.

On to `CCOc1cccc(NC(=O)c2cc[nH]n2)n1`, for which the cytotoxicity at 10 µM was 3.51%.

As for `O=C(c1cnn2c1OCCC2)N1CCC(Cc2ccccc2)CC1`, the cytotoxicity at 10 µM was found to be 0.524%.

`NC(=O)CN1CCCN(C(=O)Cc2ccc(Br)cc2)CC1`: the cytotoxicity at 10 µM is -6.58%.

Regarding `O=C(C1CC1)N1C[C@H]2CNC[C@@]2(C(=O)NCCCc2ccccc2)C1`, the cytotoxicity at 10 µM is -0.371%.

`CCN1C(=O)C(c2ccccc2)CC12CCN(c1ncccn1)CC2` (stereo unspecified): the cytotoxicity at 10 µM worked out at 1.11%.

For the compound `CCOc1ccc(-c2nc(C(=O)NCC3CCOC3)cs2)cc1` (stereo unspecified), the cytotoxicity at 10 µM was -4.33%.

Consider `CC(C)c1noc(CCNC(=O)N2CCC(O)(C(F)(F)F)C2)n1` (stereo unspecified), for which the cytotoxicity at 10 µM amounted to 9.74%.

For the compound `O=C(Cc1ccccn1)N1C[C@H](OCc2cccnc2)[C@H]2COC[C@H]21`, the cytotoxicity at 10 µM is 12.3%.

On to `CS(=O)(=O)N1CCO[C@@H]2CN(Cc3ccc(F)cc3)CC[C@@H]2C1`, for which the cytotoxicity at 10 µM was determined as 6.86%.

Take `O=C(c1ccnnc1)N1C[C@H](OCC2CC2)[C@H]2COC[C@H]21`: the cytotoxicity at 10 µM turned out to be 0.0658%.

With `Cc1cnn(CC2CCCN2Cc2nnc(-c3ccccc3)o2)c1` (stereo unspecified), the cytotoxicity at 10 µM was -9.86%.

Consider `CS(=O)(=O)CCCC(=O)Nc1cc(Cl)c(Cl)cn1`, for which the cytotoxicity at 10 µM is 2.69%.

With `CSc1ncccc1C(=O)NCC(c1ccco1)N(C)C` (stereo unspecified), the cytotoxicity at 10 µM was found to be 2.57%.

Turning to `CN(Cc1n[nH]c2c1CCC2)C(=O)CCc1cc2n(n1)CCNC2`, the cytotoxicity at 10 µM was -10.5%.

Take `O=C1[C@@H]2CC[C@@H](CN(C3CCOCC3)C2)N1Cc1cscn1`: the cytotoxicity at 10 µM is -7.15%.

Turning to `O=C1CCC(C(=O)NCc2nn(-c3ccccc3)c3c2CCC3)CN1` (stereo unspecified), the cytotoxicity at 10 µM was -10.1%.

`CCc1noc(CN(CC)C(=O)C2CC(=O)N(Cc3ccncc3)C2)n1` (stereo unspecified): the cytotoxicity at 10 µM was 18.2%.

On to `CCc1nncn1CCNC(=O)Nc1ccc(OC)c(C)c1`, for which the cytotoxicity at 10 µM was found to be 9.89%.

Turning to `CCN(CC(=O)NC(C)(C)C)Cc1cccc2c1OCCO2`, the cytotoxicity at 10 µM is -18.7%.

As for `CC(C)CCn1cc(C(C(=O)O)N2CCSCC2)cn1` (stereo unspecified), the cytotoxicity at 10 µM is -1.17%.

In the case of `COc1cccc(CC2CCCN2CC(N)=O)c1` (stereo unspecified), the cytotoxicity at 10 µM is -55.6%.

Take `Cc1ncc(CNc2ccc(C(=O)NCc3ccco3)cc2C)s1`: the cytotoxicity at 10 µM was -10.5%.

`O=C1OCCN1Cc1cc(C(F)(F)F)ccc1F`: the cytotoxicity at 10 µM is -5.52%.

Consider `CCSc1ccc(C(=O)N2CC[C@](C)(O)[C@H](C)C2)s1`, for which the cytotoxicity at 10 µM is -12.2%.

`CCc1nnsc1C(=O)N1CCCC(n2nc(C)nc2C)C1` (stereo unspecified): the cytotoxicity at 10 µM amounted to 4.63%.

On to `Cc1cc(C)n(C(=O)c2cn(C)nc2S(=O)(=O)N2CCSCC2)n1`, for which the cytotoxicity at 10 µM is -2.64%.

For `CCc1cnc(N2CC[C@H]3[C@@H]2CCC(=O)N3CC2CCOCC2)nc1`, the cytotoxicity at 10 µM was determined as 4.28%.

Regarding `COCCCNC(=O)c1c[nH]c2ccc(OC)cc12`, the cytotoxicity at 10 µM is -4.76%.

Regarding `CN(C)C1(CNc2nccc(C3CCCC3)n2)CCOCC1`, the cytotoxicity at 10 µM was -1.3%.

`CC(=O)NCc1ccc(S(=O)(=O)NC(=O)c2ccc3c(c2)COC3)s1`: the cytotoxicity at 10 µM was -1.8%.

On to `Cc1cnn(CC(=O)NCC2(O)CCCc3ccccc32)c1` (stereo unspecified), for which the cytotoxicity at 10 µM is -38%.

Take `Cn1ccnc1CN1CCN(Cc2cc(C#N)ccc2F)CC1`: the cytotoxicity at 10 µM is -4.52%.

In the case of `CCn1ccnc1CN1CCCN(C(=O)c2cccc(C#N)c2)CC1`, the cytotoxicity at 10 µM is -12.2%.

In the case of `CCN(CCn1c(=O)oc2ccccc21)CC1CCOCC1`, the cytotoxicity at 10 µM was -8.73%.

As to `CC(C)c1ncncc1C(=O)NCCN1CCOCC1`, the cytotoxicity at 10 µM is -0.103%.

For the compound `O=C(NC1CC1)c1cc(C2CC2)nc2onc(C3CCNCC3)c12`, the cytotoxicity at 10 µM is 7.16%.

`Cc1nnc(NCCc2coc(-c3ccc(F)cc3)n2)c(C#N)c1C`: the cytotoxicity at 10 µM is -16.3%.

For the compound `COCC(=O)NC[C@H]1C[C@@H]2CCN1C[C@@H]2CN1CCc2ccccc21`, the cytotoxicity at 10 µM worked out at 3.29%.

On to `CN(C)C(=O)CN1C(=O)CO[C@@H]2CN(c3ccccn3)C[C@H]21`, for which the cytotoxicity at 10 µM was 12.3%.

Regarding `Cc1cccc(C)c1NC(=O)CNC(C)Cc1ccsc1` (stereo unspecified), the cytotoxicity at 10 µM was -6.12%.

As to `CCC(=O)Nc1cccc(OCC(=O)N(C)CCCC2CCCO2)c1` (stereo unspecified), the cytotoxicity at 10 µM was -4.63%.

`CCNC(=O)[C@@H]1C[C@H](NC(=O)Cc2ccsc2)CN1Cc1ccc(C)o1`: the cytotoxicity at 10 µM was -11.8%.

Turning to `O=C(c1cncs1)N1CCOCC(Cc2ccncn2)C1` (stereo unspecified), the cytotoxicity at 10 µM was 1.13%.

With `CCOc1ccc(NC(=O)c2oc(CC)cc2C)cc1CO`, the cytotoxicity at 10 µM came to 2.05%.

`O=C(NCc1ccccc1CN1CCCC1)Nc1cccnc1`: the cytotoxicity at 10 µM was found to be 6.75%.

Take `Cn1cnnc1C1CCN(C(=O)CCOc2ccc(Cl)cc2)CC1`: the cytotoxicity at 10 µM is -8.94%.

`CCN1CCN(C(=O)c2cc(-c3cccs3)cs2)CC1`: the cytotoxicity at 10 µM turned out to be 2.93%.

Take `Cc1csc(C2CCCCN2C(=O)CCn2cncn2)n1` (stereo unspecified): the cytotoxicity at 10 µM was -6.32%.

Turning to `Cn1cnnc1-c1cncc(NCc2cccc3c2OCO3)c1`, the cytotoxicity at 10 µM amounted to 9.15%.

Take `C[C@@H]1CN(CC(C)(C)N2CCCCC2)CC[C@@]1(O)C1CC1`: the cytotoxicity at 10 µM was -4.6%.

Consider `CCc1ccsc1C(=O)N1CCN(CCN2C(=O)CCC2=O)CC1`, for which the cytotoxicity at 10 µM is -3.82%.

`CCc1cnc(N)nc1NCCC(=O)NC1CCCCC1`: the cytotoxicity at 10 µM was -42.1%.

In the case of `Cc1csc(C(Cc2ccsc2)NC(=O)C2CCN(S(C)(=O)=O)CC2)n1` (stereo unspecified), the cytotoxicity at 10 µM was -18%.

Take `COc1cc(C)nc(N2CCN(C(=O)CCc3cccs3)CC2)n1`: the cytotoxicity at 10 µM was 5.77%.

`CC(C)CN1C[C@H]2CCN(Cc3cccnc3)CC[C@H]2S1(=O)=O`: the cytotoxicity at 10 µM is -1.8%.

With `CCc1cc(CNC(=O)Nc2cc(F)ccc2N2CCCCC2)on1`, the cytotoxicity at 10 µM was -18.9%.

With `CC(C)c1ccc(C2CC(=O)Nc3c2cnn3C)cc1` (stereo unspecified), the cytotoxicity at 10 µM is -2.9%.

Turning to `COCCNc1nc2c(c(N3CCn4nc(C)cc4C3)n1)CCNCC2`, the cytotoxicity at 10 µM stood at 7.8%.

As for `Cc1occc1C(=O)N1CCO[C@H]2[C@H](Oc3cccnc3)CC[C@@H]21`, the cytotoxicity at 10 µM is -93.4%.

`CCc1cc(NCCCOC2CCCC2)ncn1`: the cytotoxicity at 10 µM is -1.41%.

Regarding `Cn1cc(CN2CCC(CCC(=O)NCc3ccc(F)cc3)CC2)cn1`, the cytotoxicity at 10 µM was -19.5%.

As to `CN(C)Cc1cccc(-c2cccnc2C(=O)NCc2ccco2)c1`, the cytotoxicity at 10 µM amounted to 4.16%.

As to `Cc1ccsc1C(O)CNC(=O)Cc1ccc(F)cc1` (stereo unspecified), the cytotoxicity at 10 µM was determined as 3.15%.

Consider `CCc1ncncc1C(=O)N1CCCN(Cc2ccc(C)cc2)CC1`, for which the cytotoxicity at 10 µM was -0.611%.

As to `Cc1nn(-c2ccccc2)c(C)c1-c1ccnc(N2CCCNCC2)n1`, the cytotoxicity at 10 µM was -9.5%.

`NS(=O)(=O)NCC1(c2ccccc2Br)CC1`: the cytotoxicity at 10 µM was 2.91%.

Consider `Cc1nn2cnnc2c(C)c1CCC(=O)Nc1nnc(C(C)C)s1`, for which the cytotoxicity at 10 µM is -3.25%.

As to `COc1ccc(CNC(=O)NC2CCN(C)CC2)c(C(F)(F)F)c1`, the cytotoxicity at 10 µM was -12.2%.

As for `O=C(Nc1cc(F)ccc1OCC1CCCO1)NC1CC1` (stereo unspecified), the cytotoxicity at 10 µM amounted to 0.043%.

On to `Cc1cnccc1N1CCCN(C(=O)CCCS(N)(=O)=O)CC1`, for which the cytotoxicity at 10 µM was -18.7%.

As for `Cn1nccc1-c1nnn2c1COC(CNCc1nccs1)C2` (stereo unspecified), the cytotoxicity at 10 µM was -1.07%.

`COc1cccc(C2SCC(=O)Nc3ccsc32)c1OC` (stereo unspecified): the cytotoxicity at 10 µM was 0.661%.

`CC(O)CNC(=O)CCc1nc2ncccc2[nH]1` (stereo unspecified): the cytotoxicity at 10 µM is -3.5%.

As for `Cc1noc([C@@]23CCO[C@@H]2CCN(S(=O)(=O)c2cccnc2)C3)n1`, the cytotoxicity at 10 µM is -103%.

On to `CC(NC(=O)CNS(C)(=O)=O)c1ccccc1Oc1ccccc1` (stereo unspecified), for which the cytotoxicity at 10 µM was 4.69%.

For the compound `CN(Cc1ccc(F)cc1)C(=O)c1ccoc1CN1CCNC(=O)C1`, the cytotoxicity at 10 µM is -3.57%.

In the case of `COc1ccccc1C(=O)N1CCN(C(=O)CCn2ccnc2)CC1`, the cytotoxicity at 10 µM is -148%.

With `CCn1nc(C)c2c1cnn2CC(=O)Nc1ccc(OC)cc1C`, the cytotoxicity at 10 µM was -80.1%.

Regarding `CCN1CCN(CC(=O)N2CCOC(Cc3ccc(OC)cc3)C2)CC1` (stereo unspecified), the cytotoxicity at 10 µM was -2.77%.

With `Cc1ccc(-c2cc(N)c(=O)n(CC(=O)NC3CCCC3)n2)s1`, the cytotoxicity at 10 µM was -20.3%.

For the compound `CSc1ccc2c(C)cc(N[C@@H](C)CO)nc2c1`, the cytotoxicity at 10 µM was -1.07%.

With `O=C(CC1COCCN1)NCCc1noc(-c2ccccc2)n1` (stereo unspecified), the cytotoxicity at 10 µM was 3.05%.

Turning to `COc1ccc(C(=O)Nc2ccccc2C(C)C)c(OC)n1`, the cytotoxicity at 10 µM is 3.66%.

Regarding `CN(Cc1n[nH]c(=O)n1CCc1ccccc1F)S(C)(=O)=O`, the cytotoxicity at 10 µM was -1.78%.

Take `O=C(c1ccco1)N1CCc2ncnc(Oc3cccnc3)c2CC1`: the cytotoxicity at 10 µM was -2.86%.

As to `COc1ccc(CC(=O)N2CCCCC2Cn2cccn2)cc1OC` (stereo unspecified), the cytotoxicity at 10 µM is -12.4%.

In the case of `COCCn1cc(C(=O)N2CCCC2c2cccc(C)c2)ccc1=O` (stereo unspecified), the cytotoxicity at 10 µM was determined as 5.59%.

Regarding `Cc1ccc(OCCN(C)S(=O)(=O)N2CCOCC2)cc1`, the cytotoxicity at 10 µM stood at 0.651%.

`Cn1cc(C2COC3(CCN(C(=O)c4ccn(C)n4)CC3)C2)cn1` (stereo unspecified): the cytotoxicity at 10 µM was -66.5%.

For the compound `CN(C)C(=O)c1cccn1-c1ccc2c(c1)OCCO2`, the cytotoxicity at 10 µM came to 12.6%.

With `c1csc(N2[C@H](Cn3cncn3)C[C@@H]3CNCC[C@@H]32)n1`, the cytotoxicity at 10 µM was -142%.

As to `O=C(CCn1ccccc1=O)N1CCCC(COc2ccc(F)cc2)C1` (stereo unspecified), the cytotoxicity at 10 µM is -4.19%.

In the case of `CCN(CCC#N)Cn1ncc2cn(-c3ccccc3)nc2c1=O`, the cytotoxicity at 10 µM is -14.5%.

`C[C@@H]1CN(C2CCN(Cc3cnc(-c4cccs4)nc3)CC2)C[C@H](C)O1`: the cytotoxicity at 10 µM is -13.7%.
